The source of these data is paper PMC11378026 (RSC Advances, 2024).

Experiment [1] concerns breast cancer (MCF-7) cell line. The experiment is described as follows: MTT cytotoxicity assay on MCF-7 cells. The class given is cell-based, human. On the technique in general: Tetrazolium dyes change colour on reduction, which living cells bring about.
Experiment [2] relates to breast epithelial (MCF10A) cell line. The experiment is described as follows: MTT cytotoxicity assay on MCF10A cells. The conditions noted are these: Homo sapiens, MCF-10A, read-out: IC50 (μg mL^−1) ± SD against MCF-10A. Format: cell-based. Summed up:
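Mycoplasma-free MCF-10A cells, run in triplicate, were exposed to increasing doses of test compound, with 5-fluorouracil as positive control. MTT was added for 4 h, formazan was dissolved in DMSO, and absorbance was read at 570 and 630 nm. Viability = (A − A0)/(ANC − A0), using mean absorbances of treated, blank and cells-only wells. IC50 was derived from viability.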

Another experiment concerns breast cancer cells. Conditions: cited from earlier work.

≈ marks a conversion by molar mass, not a printed value. Where two headings read alike, the source gives them in different places.

As to `O=c1[nH]cc(F)c(=O)[nH]1` [5-FU, 5-fluorouracil, reference compound], the IC50 (usually the concentration that gives 50% inhibition) in experiment [1] (Homo sapiens, MCF7, read-out: IC50 (μg mL^−1) ± SD against MCF-7) was determined as 28.3 ± 1.89 µg/mL (≈ 218 µM); in experiment [2], 41 ± 1.89 µg/mL (≈ 315 µM). The “Selectivity index (SI)” value in experiment [1] (cancer MCF-7 cells over healthy MCF10A cells) is 1.45.

Consider `N.N.O=C([O-])C1(C(=O)[O-])CCC1.[Pt+2]` [Carboplatin], for which the IC50 in the experiment with breast cancer cells (ref S2) is 73.5 µM.

`N.N.[Cl][Pt][Cl]` [Cisplatin]: the concentration for half-maximal inhibition (IC50) in the experiment with breast cancer cells (ref S1) was 12.2 µM.

For `O=C1[O][Pt]2([NH][C@@H]3CCCC[C@H]3[NH]2)[O]C1=O` [Oxaliplatin], the half-inhibitory concentration (IC50) in the experiment on breast cancer cells (ref S2) was 21.9 µM.
